The text below walks through data of ChEMBL document CHEMBL1153170, “Novel imidazolopyrimidines as dual PI3-Kinase/mTOR inhibitors” (Bioorg Med Chem Lett, 2010).

Experiment [1] deals with T1, Phosphatidylinositol 4,5-bisphosphate 3-kinase catalytic subunit alpha isoform (Homo sapiens, UniProt P42336). Nature of the experiment: Inhibition of PI3Kalpha.
Experiment [2] concerns the target Phosphatidylinositol 4,5-bisphosphate 3-kinase catalytic subunit gamma isoform (Homo sapiens, UniProt P48736). Nature of the experiment: Inhibition of PI3Kgamma.
Experiment [3] has as its target Serine/threonine-protein kinase mTOR (Homo sapiens, UniProt P42345). Put plainly: Inhibition of mTOR.
The target in experiment [4] is T1, Phosphatidylinositol 4,5-bisphosphate 3-kinase catalytic subunit alpha isoform. The note with it: MDA-MB-361, 10 to 30 uM.
The target is the same in experiment [5]. Nature of the experiment: Inhibition of PI3Kalpha in human MDA-MB-361 cells assessed as reduction of phosphorylated Akt (T308) level after 4 hrs by Western blotting. Format: cell-based. Summed up: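 Cells seeded 24 h before 4 h compound exposure in complete growth medium, washed with cold PBS, lysed in Tris-HCl pH 7.5/NaCl/EDTA/EGTA/Triton buffer with phosphatase and protease inhibitors. Lysates resolved by SDS-PAGE, blotted to nitrocellulose, probed for phospho-Akt T308, total Akt, actin; HRP secondary, chemiluminescent detection.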

Experiment [6] relates to MDA-MB-361. Nature of the experiment: Growth inhibition of human MDA-MB-361 cells after 72 hrs by celltiter assay. In kind it is functional, cell-based. The note with it: MDA-MB-361, 72 h. In outline: (§1)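 Cells from ATCC, maintained at 37 °C, 5% CO2 in growth medium with 10% fetal calf serum plus penicillin/streptomycin. Seeding density set per line's growth characteristics; 96-well format. Viable cells quantified by CellTiter 96 aqueous non-radioactive colorimetric proliferation assay after 72 h compound exposure.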

Experiment [7] is described as follows: Growth inhibition of human PC3MM2 cells after 72 hrs by celltiter assay. Format: functional, cell-based. Conditions: PC3MM2, 72 h. Summed up:
as §1

Structures are written as SMILES. The source made the active and inactive calls. The rule behind the calls is not given here.

T1 sequence (P42336 whole entry, canonical isoform): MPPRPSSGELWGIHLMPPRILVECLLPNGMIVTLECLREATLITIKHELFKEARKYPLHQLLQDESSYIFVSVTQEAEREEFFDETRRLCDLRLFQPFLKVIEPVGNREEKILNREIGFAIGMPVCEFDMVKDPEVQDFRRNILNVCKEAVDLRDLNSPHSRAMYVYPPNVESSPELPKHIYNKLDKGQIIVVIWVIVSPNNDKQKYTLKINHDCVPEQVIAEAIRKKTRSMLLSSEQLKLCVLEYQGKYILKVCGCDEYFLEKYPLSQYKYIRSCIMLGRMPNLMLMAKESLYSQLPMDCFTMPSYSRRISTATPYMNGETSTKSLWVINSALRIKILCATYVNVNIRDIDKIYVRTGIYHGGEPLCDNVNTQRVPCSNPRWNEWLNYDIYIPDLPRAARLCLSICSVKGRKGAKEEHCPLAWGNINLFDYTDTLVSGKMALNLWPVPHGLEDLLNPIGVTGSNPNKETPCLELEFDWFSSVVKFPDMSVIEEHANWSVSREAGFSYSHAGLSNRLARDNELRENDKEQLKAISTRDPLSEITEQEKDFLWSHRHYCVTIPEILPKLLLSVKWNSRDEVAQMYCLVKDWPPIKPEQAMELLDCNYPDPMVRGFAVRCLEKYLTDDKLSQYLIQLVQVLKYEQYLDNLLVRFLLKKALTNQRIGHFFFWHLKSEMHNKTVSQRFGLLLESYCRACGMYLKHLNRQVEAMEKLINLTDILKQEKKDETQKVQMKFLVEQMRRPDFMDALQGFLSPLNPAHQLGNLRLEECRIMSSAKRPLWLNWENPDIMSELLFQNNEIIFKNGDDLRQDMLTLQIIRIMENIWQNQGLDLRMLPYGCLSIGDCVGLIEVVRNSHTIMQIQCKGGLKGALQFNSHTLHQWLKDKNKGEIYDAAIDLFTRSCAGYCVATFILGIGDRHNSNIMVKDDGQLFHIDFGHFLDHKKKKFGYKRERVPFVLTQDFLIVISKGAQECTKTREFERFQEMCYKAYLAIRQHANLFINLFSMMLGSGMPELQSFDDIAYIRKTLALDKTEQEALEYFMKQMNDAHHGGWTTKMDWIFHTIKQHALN
Chain of Phosphatidylinositol 4,5-bisphosphate 3-kinase catalytic subunit gamma isoform (P48736 whole entry, canonical isoform): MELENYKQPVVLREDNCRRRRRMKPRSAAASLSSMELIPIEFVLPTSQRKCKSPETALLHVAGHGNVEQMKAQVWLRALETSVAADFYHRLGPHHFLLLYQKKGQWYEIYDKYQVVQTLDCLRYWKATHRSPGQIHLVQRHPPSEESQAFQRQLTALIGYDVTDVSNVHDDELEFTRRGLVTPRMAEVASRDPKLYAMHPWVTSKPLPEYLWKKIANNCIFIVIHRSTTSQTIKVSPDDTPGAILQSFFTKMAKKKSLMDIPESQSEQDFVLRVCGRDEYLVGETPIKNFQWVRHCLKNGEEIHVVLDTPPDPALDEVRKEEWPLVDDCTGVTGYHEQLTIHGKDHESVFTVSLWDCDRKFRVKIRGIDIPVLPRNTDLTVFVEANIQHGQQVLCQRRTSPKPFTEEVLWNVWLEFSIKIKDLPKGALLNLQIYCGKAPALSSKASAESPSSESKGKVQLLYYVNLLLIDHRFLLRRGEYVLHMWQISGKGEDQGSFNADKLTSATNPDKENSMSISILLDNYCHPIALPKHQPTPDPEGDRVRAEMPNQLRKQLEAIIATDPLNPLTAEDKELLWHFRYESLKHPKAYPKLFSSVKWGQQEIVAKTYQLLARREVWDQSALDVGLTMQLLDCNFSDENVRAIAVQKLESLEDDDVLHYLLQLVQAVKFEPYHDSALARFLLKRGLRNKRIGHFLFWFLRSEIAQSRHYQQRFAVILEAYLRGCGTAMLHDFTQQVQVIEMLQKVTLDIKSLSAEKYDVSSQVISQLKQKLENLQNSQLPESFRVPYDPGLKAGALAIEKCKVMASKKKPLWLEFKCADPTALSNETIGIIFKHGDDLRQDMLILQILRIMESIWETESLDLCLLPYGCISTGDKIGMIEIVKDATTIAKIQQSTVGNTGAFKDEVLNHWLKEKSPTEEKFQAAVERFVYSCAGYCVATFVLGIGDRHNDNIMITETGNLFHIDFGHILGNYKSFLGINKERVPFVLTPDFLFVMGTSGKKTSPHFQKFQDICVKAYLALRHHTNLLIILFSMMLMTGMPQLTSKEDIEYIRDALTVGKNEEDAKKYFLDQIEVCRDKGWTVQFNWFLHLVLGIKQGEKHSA

As to `Oc1cncc(-c2nc(N3CCOCC3)c3nc[nH]c3n2)c1`, the IC50 in experiment [1] came out at 11 nM; in experiment [2], 47 nM.
As to `OCc1cccc(-c2nc(N3CCOCC3)c3ncn(C4CCN(Cc5ccc(F)cc5)CC4)c3n2)c1`, the 50% inhibitory concentration (IC50) in experiment [1] stood at 70 nM; in experiment [2] it was 594 nM.
The matching figures for `Oc1cccc(-c2nc(N3CCOCC3)c3ncn(C4CCN(Cc5cccnc5)CC4)c3n2)c1`: 66 nM and 583 nM.
The matching figures for `Cc1ccc(CN2CCC(n3cnc4c(N5CCOCC5)nc(-c5cncc(O)c5)nc43)CC2)cc1`: 42 nM and 204 nM.
In the case of `Oc1cncc(-c2nc(N3CCOCC3)c3ncn(C4CCN(Cc5ccc(Cl)cc5)CC4)c3n2)c1`, the IC50 in experiment [1] was 16 nM; in experiment [2], 119 nM.
Turning to `OCc1cccc(-c2nc(N3CCOCC3)c3ncn(C4CCN(Cc5ccccc5F)CC4)c3n2)c1`, the results for the IC50 in experiment [1] and in experiment [2] were 42 nM and 1100 nM, respectively.
For the molecule `COc1ccc(CN2CCC(n3cnc4c(N5CCOCC5)nc(-c5cccc(O)c5)nc43)CC2)cn1`, the IC50 in experiment [1] was determined as 55 nM; in experiment [2], 306 nM.
For `Oc1cccc(-c2nc(N3CCOCC3)c3ncn(C4CCN(Cc5ccc(N6CCOCC6)nc5)CC4)c3n2)c1`, the values for the IC50 in experiment [1], in experiment [3] and in experiment [2] were 40 nM, 152 nM and 368 nM, respectively.
With `OCc1cccc(-c2nc(N3CCOCC3)c3ncn(C4CCN(Cc5ccc(-c6ccncc6)cc5)CC4)c3n2)c1`, the half-inhibitory concentration (IC50) worked out at 23 nM in experiment [1] and 223 nM in experiment [2].
Turning to `Oc1cccc(-c2nc(N3CCOCC3)c3ncn(C4CCNCC4)c3n2)c1`, the IC50 in experiment [1] amounted to 64 nM; in experiment [3] it was 950 nM; in experiment [2] it was 133 nM.
Take `Oc1cccc(-c2nc(N3CCOCC3)c3nc[nH]c3n2)c1`: the figures for the IC50 in experiment [1], in experiment [3] and in experiment [2] were 150 nM, 1650 nM and 2340 nM, respectively.
Consider `OCc1cccc(-c2nc(N3CCOCC3)c3ncn(C4CCN(c5ccc(F)cc5F)CC4)c3n2)c1`, for which the figures for the IC50 in experiment [1], in experiment [3] and in experiment [2] were 44 nM, 2050 nM and 640 nM, respectively.
Consider `CN(C)CCCOc1ccc(CN2CCC(n3cnc4c(N5CCOCC5)nc(-c5cccc(CO)c5)nc43)CC2)cc1`, for which, in experiment [4], the inhibition result was “Active”. Further, the IC50 in experiment [1] stood at 16 nM; in experiment [5], 300 nM; in experiment [2], 265 nM; in experiment [6], 685 nM; in experiment [7], 512 nM.
As to `OCc1cccc(-c2nc(N3CCOCC3)c3ncn(C4CCNCC4)c3n2)c1`, the results for the IC50 in experiment [1] and in experiment [2] were 57 nM and 683 nM, respectively.
The matching figures for `OCc1cccc(-c2nc(N3CCOCC3)c3ncn(C4CCN(Cc5ccccn5)CC4)c3n2)c1`: 65 nM and 776 nM.
Take `CC(=O)N1CCC(n2cnc3c(N4CCOCC4)nc(-c4cccc(CO)c4)nc32)CC1`: the half-inhibitory concentration (IC50) in experiment [1] amounted to 189 nM; in experiment [2], 1380 nM.
With `Oc1cccc(-c2nc(N3CCOCC3)c3ncn(C4CCN(Cc5cncc(Cl)c5)CC4)c3n2)c1`, the half-maximal inhibitory concentration (IC50) in experiment [1] worked out at 37 nM; in experiment [3] it was 200 nM; in experiment [2], 341 nM.
Turning to `Oc1cccc(-c2nc(N3CCOCC3)c3ncn(C4CCN(Cc5ccccc5)CC4)c3n2)c1`, the IC50 worked out at 75 nM in experiment [1] and 10000 nM in experiment [2].
`Oc1cncc(-c2nc(N3CCOCC3)c3ncn(C4CCN(Cc5ccc(F)nc5)CC4)c3n2)c1`: the concentration for half-maximal inhibition (IC50) amounted to 94 nM in experiment [1] and 61 nM in experiment [2].
As to `Oc1cncc(-c2nc(N3CCOCC3)c3ncn(C4CCNCC4)c3n2)c1`, the IC50 in experiment [1] was 14 nM; in experiment [2] it was 44 nM.

What is called IC50 is the concentration that gives 50% inhibition.
